Data as given in article PMC9664485 (European journal of medicinal chemistry, 2022).
Where “and” joins values, the source holds several entries; their conditions need not be identical. Equal values may be shown once.

Columns and labels:
[1] = molecular target: T1, recombinant human Wip1 (1–420) (Homo sapiens, UniProt O15297); experiment: Wip1 phosphatase activity inhibition assay; type: biochemical; conditions: for Hill coefficient [n]: variable slope logistic fit of Wip1 inhibition curve
T1 sequence (O15297 1-420): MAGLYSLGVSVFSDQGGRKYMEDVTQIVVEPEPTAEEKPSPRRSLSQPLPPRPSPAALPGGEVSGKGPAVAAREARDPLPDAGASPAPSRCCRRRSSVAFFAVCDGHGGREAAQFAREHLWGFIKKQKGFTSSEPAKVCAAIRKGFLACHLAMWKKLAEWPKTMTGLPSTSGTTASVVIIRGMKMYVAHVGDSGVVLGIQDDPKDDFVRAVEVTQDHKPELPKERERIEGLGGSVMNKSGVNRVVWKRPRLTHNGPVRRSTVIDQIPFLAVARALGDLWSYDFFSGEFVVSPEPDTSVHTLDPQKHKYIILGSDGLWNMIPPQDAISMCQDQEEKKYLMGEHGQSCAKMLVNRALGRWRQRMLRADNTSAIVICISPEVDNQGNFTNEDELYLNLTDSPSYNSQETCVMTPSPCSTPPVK

[2] = molecular target: T2, PPM1A (also called PP2Cα) (Homo sapiens, UniProt P35813); experiment: PPM1A phosphatase specificity assay; type: biochemical; conditions: up to 100 μM; 8 nM PPM1A, 100 μM human p38α (175–185, 180pT) phosphopeptide
T2 sequence (P35813 1-382): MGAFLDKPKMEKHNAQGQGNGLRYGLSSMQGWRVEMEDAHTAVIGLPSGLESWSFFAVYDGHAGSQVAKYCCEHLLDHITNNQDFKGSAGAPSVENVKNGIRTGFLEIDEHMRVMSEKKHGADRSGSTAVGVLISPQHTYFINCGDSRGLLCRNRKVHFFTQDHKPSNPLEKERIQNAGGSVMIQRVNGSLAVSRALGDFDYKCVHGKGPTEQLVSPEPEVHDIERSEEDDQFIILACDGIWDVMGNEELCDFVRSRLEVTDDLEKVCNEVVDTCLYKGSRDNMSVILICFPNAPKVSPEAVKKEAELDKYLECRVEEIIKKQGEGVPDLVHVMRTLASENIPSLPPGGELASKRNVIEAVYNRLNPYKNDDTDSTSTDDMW
Procedure, shortened: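 Test compound or DMSO is mixed with the phosphopeptide substrate before PPM1A is added. Buffer: 50 mM Tris·HCl pH 7.5, 0.1 mM EGTA, 1 mM DTT, 1 mM CHAPS, 0.1 mg/mL BSA, 30 mM MgCl2. Incubation runs 7 min at 30 °C. Biomol Green stops the reaction, then colour develops 20 min at room temperature. Released phosphate is read at 620 nm against a phosphate standard curve.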

Structure (SMILES)	fold improvement in Wip1 inhibition ([1]; compared with 22g) [fold]	Hill coefficient [n] [1]	inhibitory activity against PPM1A [2]
O=C(Nc1cccc(Cl)c1)c1cccc(CNc2ccc(C(=O)Nc3cccc(OP(=O)(O)O)c3)cc2CC2CCCCC2)c1 [Compound 40b, 3-(4-((3-((3-chlorophenyl)carbamoyl)benzyl)amino)-3-(cyclohexylmethyl)benzamido)phenyl dihydrogen phosphate]	7	1.4 ± 0.1	no inhibitory activity
O=C(Nc1cccc(OP(=O)(O)O)c1)c1ccc(NC(=O)c2cccc(CNc3cccc(Cl)c3)c2)c(CC2CCCCC2)c1 [Compound 48b, 3-(4-(3-(((3-chlorophenyl)amino)methyl)benzamido)-3-(cyclohexylmethyl)benzamido)phenyl dihydrogen phosphate]	–	2.3 ± 0.2	no inhibitory activity
O=C(Nc1cccc(Cl)c1)c1cccc(C(=O)Nc2ccc(C(=O)Nc3cccc(OP(=O)(O)O)c3)cc2CC2CCCCC2)c1 [Compound 48a, 3-(4-(3-((3-chlorophenyl)carbamoyl)benzamido)-3-(cyclohexylmethyl)benzamido)phenyl dihydrogen phosphate]	–	5 and 5.1 ± 0.3	no inhibitory activity
